Results published in ChEMBL document CHEMBL1127574, “Design and synthesis of ellipticinium salts and 1,2-dihydroellipticines with high selectivities against human CNS cancers in vitro” (1994).

Assays:
Assay type in all cases: functional
Malme-3M = assay: Tested in vitro for cytotoxicity in MALME-3M cell line of Melanoma; conditions: Homo sapiens, read-out: Log TGI (converted)
In short: (§1)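 Compounds dissolved in DMSO, then diluted 500-fold into aqueous medium. The resulting aqueous solutions or suspensions were added to the cultured human tumour cell lines, and the cells were exposed for 48 h. Growth was read colorimetrically in one of two ways: a metabolic assay in which viable cells reduce a tetrazolium salt to a formazan dye, or a protein stain for total cellular protein.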

MOLT-4 = assay: Tested in vitro for cytotoxicity in MOLT-4 cell line of Leukemia; conditions: Homo sapiens, read-out: Log TGI (converted); in short: as §1
NCI-H522 = assay: Tested in vitro for cytotoxicity in NCI-H522 cell line of Non-Small Cell Lung Cancer; conditions: Homo sapiens, read-out: Log TGI (converted); in short: as §1
OVCAR-8 = assay: Tested in vitro for cytotoxicity in OVCAR-8 cell line of Ovarian Cancer; conditions: Homo sapiens, read-out: Log TGI (converted); in short: as §1
NCI-H23 = assay: Tested in vitro for cytotoxicity in NCI-H23 cell line of Non-Small Cell Lung Cancer; conditions: Homo sapiens, read-out: Log TGI (converted); in short: as §1
OVCAR-5 = assay: Tested in vitro for cytotoxicity in OVCAR-5 cell line of Ovarian Cancer; conditions: Homo sapiens, read-out: Log TGI (converted); in short: as §1
RPMI-8226 = assay: Tested in vitro for cytotoxicity in RPMI-8226 cell line of Leukemia; conditions: Homo sapiens, read-out: Log TGI (converted); in short: as §1
RXF 631 = assay: Tested in vitro for cytotoxicity in RXF-631 cell line of Renal cancer; conditions: Homo sapiens, read-out: Log TGI (converted); in short: as §1
SF-268 [1] = assay: Tested in vitro for cytotoxicity in SF-268 cell line of CNS cancer; conditions: Homo sapiens, read-out: Log TGI (converted); in short: as §1
SF-268 [2] = assay: Tested in vitro for cytotoxicity in SF-268 cell lines; conditions: Homo sapiens; in short: as §1
SNB-78 = assay: Tested in vitro for cytotoxicity in SNB-78 cell line of CNS Cancer; conditions: Homo sapiens, read-out: Log TGI (converted)
In short: (§2)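 Compounds dissolved in DMSO and diluted 500-fold into aqueous medium; aliquots of the resulting solutions or suspensions added to cultured human tumor cells for 48 h. Growth read colorimetrically, either by tetrazolium reduction to formazan by viable cells or by protein staining of total cellular protein.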

SK-MEL-2 = assay: Tested in vitro for cytotoxicity in SK-MEL-2 cell line of Melanoma; conditions: Homo sapiens, read-out: Log TGI (converted); in short: as §1
SF-539 = assay: Tested in vitro for cytotoxicity in SF-539 cell line of CNS Cancer; conditions: Homo sapiens, read-out: Log TGI (converted); in short: as §1
SNB-19 = assay: Tested in vitro for cytotoxicity in SNB-19 cell line of CNS Cancer; conditions: Homo sapiens, read-out: Log TGI (converted)
In short: (§3)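 Compound DMSO solutions diluted 500-fold into aqueous medium; the resulting solutions or suspensions were added to cultured human tumor cells for 48 h. Growth was read colorimetrically, either by tetrazolium reduction to formazan by viable cells or by a protein stain for total cellular protein.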

SF-295 = assay: Tested in vitro for cytotoxicity in SF-295 cell line of CNS Cancer; conditions: Homo sapiens, read-out: Log TGI (converted); in short: as §1
SK-MEL-5 = assay: Tested in vitro for cytotoxicity in SK-MEL-5 cell line of Melanoma; conditions: Homo sapiens, read-out: Log TGI (converted); in short: as §2
SNB-75 = assay: Tested in vitro for cytotoxicity in SNB-75 cell line of CNS Cancer; conditions: Homo sapiens, read-out: Log TGI (converted); in short: as §2
SW-620 = assay: Tested in vitro for cytotoxicity in SW-620 cell line of Colon Cancer; conditions: Homo sapiens, read-out: Log TGI (converted); in short: as §2
SK-OV-3 = assay: Tested in vitro for cytotoxicity in SK-OV-3 cell line of Ovarian Cancer; conditions: Homo sapiens, read-out: Log TGI (converted); in short: as §2
U-251 = assay: Tested in vitro for cytotoxicity in U251 cell line of CNS Cancer; conditions: Homo sapiens, read-out: Log TGI (converted); in short: as §2
UACC-257 = assay: Tested in vitro for cytotoxicity in UACC-257 cell line of Melanoma; conditions: Homo sapiens, read-out: Log TGI (converted); in short: as §2
UACC-62 = assay: Tested in vitro for cytotoxicity in UACC-62 cell line of Melanoma; conditions: Homo sapiens, read-out: Log TGI (converted); in short: as §2
XF498 = assay: Tested in vitro for cytotoxicity in XF498 cell line of CNS Cancer; conditions: Homo sapiens, read-out: Log TGI (converted); in short: as §3
NCI-H460 = assay: Tested in vitro for cytotoxicity in NCI-H460 cell line of Non-Small Cell Lung Cancer; conditions: Homo sapiens, read-out: Log TGI (converted); in short: as §1
TK-10 = assay: Tested in vitro for cytotoxicity in TK-10 cell line of Renal cancer; conditions: Homo sapiens, read-out: Log TGI (converted); in short: as §2
786-0 = assay: Tested in vitro for cytotoxicity in 786-0 cell line of Renal cancer; conditions: Homo sapiens, read-out: Log TGI (converted); in short: as §1
HCT-116 = assay: Tested in vitro for cytotoxicity in HCT116 cell line of Colon Cancer; conditions: Homo sapiens, read-out: Log TGI (converted); in short: as §1
COLO 205 = assay: Tested in vitro for cytotoxicity in COLO 205 cell lines; conditions: Homo sapiens; in short: as §1
UO-31 = assay: Tested in vitro for cytotoxicity in UO-31 cell line of Renal cancer; conditions: Homo sapiens, read-out: Log TGI (converted); in short: as §2
SK-MEL-28 = assay: Tested in vitro for cytotoxicity in SK-MEL-28 cell line of Melanoma; conditions: Homo sapiens, read-out: Log TGI (converted); in short: as §1
OVCAR-3 = assay: Tested in vitro for cytotoxicity in OVCAR-3 cell line of Ovarian Cancer; conditions: Homo sapiens, read-out: Log TGI (converted); in short: as §3

COc1ccc2[nH]c3c(C)c4cc[n+](C)cc4c(C)c3c2c1
TGI (Malme-3M): 25.1 µM
TGI (MOLT-4): > 100 µM
TGI (NCI-H522): 7.94 µM
TGI (OVCAR-8): 31.6 µM
TGI (NCI-H23): 10 µM
TGI (OVCAR-5): > 100 µM
TGI (RPMI-8226): > 100 µM
TGI (RXF 631): > 100 µM
TGI (SF-268 [1]): 5.01 µM
GI50 (SF-268 [2]): 409 nM
TGI (SNB-78): 10 µM
TGI (SK-MEL-2): 63.1 µM
TGI (SF-539): 6.31 µM
TGI (SNB-19): 10 µM
TGI (SF-295): 6.31 µM
TGI (SK-MEL-5): 20 µM
TGI (SNB-75): 3.16 µM
TGI (SW-620): > 100 µM
TGI (SK-OV-3): > 100 µM
TGI (U-251): 5.01 µM
TGI (UACC-257): > 100 µM
TGI (UACC-62): > 100 µM
TGI (XF498): 10 µM
TGI (NCI-H460): 79.4 µM
TGI (TK-10): > 100 µM
TGI (786-0): 5.01 µM
TGI (HCT-116): > 100 µM
GI50 (COLO 205): 2400 nM
TGI (UO-31): > 100 µM
TGI (SK-MEL-28): 50.1 µM
TGI (OVCAR-3): 100 µM
